What was measured:
[1] = V max(amide I) measured in dimethyl sulfoxide; type: ADME
Method in brief: (§1)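 IR stretching frequencies measured in dimethyl sulfoxide solution. Frequencies are calibrated against the rotational bands of the vapor.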

[2] = Pseudo-first order rate of beta-lactam cleavage at pH 9.2 and 35 degrees C; type: ADME
Method in brief: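 Alkaline hydrolysis at pH 9.2 and 35.0 °C, followed as loss of absorbance near 260 nm. This is a slightly lower pH than a pH 9.94 carbonate buffer (NaHCO3 + Na2CO3 + NaCl, μ = 0.5). Pseudo-first-order k is obtained by least squares over the linear regions at 95% confidence.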

[3] = V max(beta-lactam) measured in dimethyl sulfoxide; type: ADME; method in brief: as §1
Escherichia coli [4] = assay: Minimum inhibitory concentration (MIC) against Escherichia coli NIHJ JC-2 in gradient plate method; type: functional
Method in brief: (§2)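 Gradient plate technique. Compound is incorporated into a tilted bottom agar layer, then overlaid horizontally with compound-free agar. A 10^6 cells/mL suspension is streaked across the gradient and incubated at 37 °C for 18–20 h. MIC is calculated from the growth distance along the streak and the original bottom-layer concentration.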

Klebsiella pneumoniae [5] = assay: Minimum inhibitory concentration (MIC) against Klebsiella pneumoniae SRL-1 in gradient plate method; type: functional; method in brief: as §2
Escherichia coli [6] = assay: Minimum inhibitory concentration (MIC) against Escherichia coli NIHJ JC-2 in agar dilution method; type: functional
Method in brief: (§3)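 Agar dilution on sensitivity test agar. Overnight tryptose broth culture diluted in the same broth to about 10^6 cells/mL and inoculated onto agar containing serial twofold dilutions of antibiotic. Incubated at 37 °C for 18–20 h. MIC taken as the lowest concentration inhibiting visible growth.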

Klebsiella pneumoniae [7] = assay: Minimum inhibitory concentration (MIC) against Klebsiella pneumoniae SRL-1 iin agar dilution method; type: functional; method in brief: as §3
Klebsiella pneumoniae [8] = assay: Minimum inhibitory concentration (MIC) against Klebsiella pneumoniae SRL-1 in agar dilution method; type: functional; method in brief: as §3

SMILES | Vmax [1] [cm⁻¹] | k [2] [h⁻¹] | Vmax [3] [cm⁻¹] | MIC (Escherichia coli [4]) [µg/mL] | MIC (Klebsiella pneumoniae [5]) [µg/mL] | MIC (Escherichia coli [6]) [µg/mL] | MIC (Klebsiella pneumoniae [7]) [µg/mL] | MIC (Klebsiella pneumoniae [8]) [µg/mL]
Cn1nnnc1SCC1=C(C(=O)[O-])N2C(=O)[C@@H](NC(=O)Cc3ccc(O)cc3)C2SC1.[Na+] (some centres undefined) | 1676.3 | 0.0227 | 1773.1 | 1.2 | 1.4 |  |  | 
CO[C@@]1(NC(=O)C(C(=O)[O-])c2ccc(O)cc2)C(=O)N2C(C(=O)[O-])=C(CSc3nnnn3C)CSC21.[Na+].[Na+] (some centres undefined) | 1682.3 | 0.0239 | 1767.8 | 0.55 | 0.37 | 0.78 | 0.39 | 
CO[C@@]1(NC(=O)Cc2ccc(O)cc2)C(=O)N2C(C(=O)[O-])=C(CSc3nnnn3C)CSC21.[Na+] (some centres undefined) | 1690.6 | 0.0351 | 1768.1 | 0.5 | 1.3 |  |  | 
COC1(NC(=O)C(C(=O)[O-])c2ccc(O)cc2)C(=O)N2C(C(=O)[O-])=C(CSc3nnnn3C)CCC21.[Na+].[Na+] (centres undefined) | 1684.5 | 0.0694 | 1757 |  |  | 6.25 |  | 3.13
Cn1nnnc1SCC1=C(C(=O)[O-])N2C(=O)[C@@](C)(NC(=O)C(C(=O)[O-])c3ccc(O)cc3)C2OC1.[Na+].[Na+] (some centres undefined) | 1668.2 | 0.0148 | 1774.5 |  |  | 12.5 |  | 12.5
Cn1nnnc1SCC1=C(C(=O)[O-])N2C(=O)[C@@H](NC(=O)C(C(=O)[O-])c3ccc(O)cc3)C2SC1.[Na+].[Na+] (some centres undefined) | 1669 | 0.0239 | 1770 | 1.5 | 2.3 |  |  | 

Continued, values first:

Vmax [1] [cm⁻¹] | k [2] [h⁻¹] | Vmax [3] [cm⁻¹] | MIC (Escherichia coli [4]) [µg/mL] | MIC (Klebsiella pneumoniae [5]) [µg/mL] | MIC (Escherichia coli [6]) [µg/mL] | MIC (Klebsiella pneumoniae [7]) [µg/mL] | MIC (Klebsiella pneumoniae [8]) [µg/mL] | SMILES
1674.5 | 0.139 | 1778.2 | 0.34 | 0.31 |  |  |  | Cn1nnnc1SCC1=C(C(=O)[O-])N2C(=O)[C@@H](NC(=O)Cc3ccc(O)cc3)C2OC1.[Na+] (some centres undefined)
1665.4 | 0.127 | 1779.2 | 0.29 | 0.3 |  |  |  | Cn1nnnc1SCC1=C(C(=O)[O-])N2C(=O)[C@@H](NC(=O)C(C(=O)[O-])c3ccc(O)cc3)C2OC1.[Na+].[Na+] (some centres undefined)
1686.6 | 0.178 | 1771.8 | 0.09 | 0.06 | 0.1 | 0.1 |  | CO[C@@]1(NC(=O)C(C(=O)[O-])c2ccc(O)cc2)C(=O)N2C(C(=O)[O-])=C(CSc3nnnn3C)COC21.[Na+].[Na+] (some centres undefined)
1694.9 | 0.228 | 1772.9 | 0.08 | 0.1 |  |  |  | CO[C@@]1(NC(=O)Cc2ccc(O)cc2)C(=O)N2C(C(=O)[O-])=C(CSc3nnnn3C)COC21.[Na+] (some centres undefined)

— ChEMBL document CHEMBL1122389, “Synthesis and substituent effects on antibacterial activity, alkaline hydrolysis rates, and infrared absorption frequencies of some cephem analogues related to latamoxef (moxalactam)” (J Med Chem, 1983)
